Measured values of several laboratories.
Lines come from different studies, so protocols differ.
Melanocortin receptor 3: Melanocortin receptor 3 (Mus musculus, UniProt P33033)
Grm8: Metabotropic glutamate receptor 8 (Grm8, Rattus norvegicus, UniProt P70579)
CHRM1: Muscarinic acetylcholine receptor M1 (CHRM1, Homo sapiens, UniProt P11229)
TLR7: Toll-like receptor 7 (TLR7, Homo sapiens, UniProt Q9NYK1)

| Structure (SMILES) | target | read-out | mode | setting | EC50 [µM] |
| --- | --- | --- | --- | --- | --- |
| CC(=O)c1cc([N+](=O)[O-])c(Sc2cccc(Cl)c2Cl)s1 | Collagenase 3 (MMP13, Homo sapiens, UniProt P45452) | enzyme activity | inhibitor |  | > 50 |
| CCCC[C@H](NC(=O)[C@@H](NC(=O)[C@@H](N)Cc1ccc(O)cc1)C(C)C)C(=O)NCC(=O)N[C@@H](Cc1c[nH]cn1)C(=O)N[C@@H](Cc1ccccc1)C(=O)N[C@@H](CCCNC(=N)N)C(=O)N[C@H](Cc1c[nH]c2ccccc12)C(=O)N[C@@H](CC(=O)O)C(=O)N[C@@H](CCCNC(=N)N)C(=O)N[C@@H](Cc1ccccc1)C(=O)NCC(=O)O | Melanocortin receptor 3 | reporter gene | agonist |  | 0.04 |
| COC(=O)c1ccc(-n2c(C)cc(C(=O)CSc3ccc(NC(C)=O)cc3)c2C)cc1 | Grm8 | calcium signal | positive allosteric modulator |  | 0.851 |
| CSCC[C@H](N)C(=O)NCC(=O)N[C@@H](Cc1c[nH]cn1)C(=O)N[C@@H](Cc1ccccc1)C(=O)N[C@@H](CCCNC(=N)N)C(=O)N[C@@H](Cc1c[nH]c2ccccc12)C(=O)O | Melanocortin receptor 3 | reporter gene | agonist |  | 22.4 |
| C[C@]12CCC3=C4CCC(=O)C=C4CC[C@H]3[C@@H]1CC[C@@]2(O)CC#N | Progesterone receptor (PGR, Homo sapiens, UniProt P06401) | reporter gene | agonist |  | 0.0036 |
| CCn1c(-c2nc3ccc(C(=O)N4CCCC(N)C4)cc3n2C)cc2ccccc21 (centres unmarked) | CHRM1 | calcium signal | agonist |  | 15.8 |
| CC[C@@H]1SC2(CCN(C)CC2)NC1=O | Muscarinic acetylcholine receptor M4 (Rattus norvegicus, UniProt P08485) | calcium signal | agonist |  | > 50 |
| CCCCOc1nc(N)c2[nH]c(=O)n(CCN3CCNCC3)c2n1 | TLR7 | reporter gene | agonist |  | 10 |
| CCCC[C@H](NC(=O)[C@@H](NC(=O)[C@@H](N)Cc1ccc(O)cc1)C(C)C)C(=O)NCC(=O)N[C@@H](Cc1c[nH]cn1)C(=O)N[C@@H](Cc1ccccc1)C(=O)N[C@@H](CCCN=C(N)N)C(=O)N[C@@H](Cc1c[nH]c2ccccc12)C(=O)N[C@@H](CC(=O)O)C(=O)N[C@@H](CCCN=C(N)N)C(=O)N[C@@H](Cc1ccccc1)C(=O)NCC(=O)O | Melanocortin receptor 3 | reporter gene | agonist |  | 0.068 |
| N[C@@H](CCC(=O)O)C(=O)O | Grm8 | ion flux | agonist |  | 6.3 |
| CSCC[C@H](NC(=O)[C@@H](NC(=O)[C@@H](N)Cc1ccc(O)cc1)C(C)C)C(=O)NCC(=O)N[C@@H](Cc1c[nH]cn1)C(=O)N[C@@H](Cc1ccccc1)C(=O)N[C@@H](CCCNC(=N)N)C(=O)N[C@@H](Cc1c[nH]c2ccccc12)C(=O)O | Melanocortin receptor 3 | reporter gene | agonist |  | 2.8 |
| CCn1c(-c2nc3cc(C(=O)N4CCC[C@@H](N)C4)cc(OC)c3n2C)cc2cccnc21 | CHRM1 | calcium signal | agonist |  | 7.94 |
| CCCCOc1nc(N)c2[nH]c(=O)n(C3CNC3)c2n1 | TLR7 | reporter gene | agonist |  | 286 |
| CCNC(=O)C1OC(n2cnc3c(N)nc(NN=CC4CCC=CO4)nc32)C(O)C1O (centres unmarked) | Adenosine receptor A2b (ADORA2B, Homo sapiens, UniProt P29275) | GTPγS binding | agonist | cell membranes | 31 |
